Experimental data published in PubChem BioAssay AID623869 (Vanderbilt High Throughput Screening Facility, 2012).
Hit rate of the full screen: of about 2,100 compounds, about 75 (4%) were called active.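 Rule for the calls: active = calcium fluorescence trace judged by eye to show a response, as agonist, enhancer of the glutamate response, or inhibitor; inactive = trace judged by eye to show no response.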 Shown is part of a subset that was picked to be rich in actives.

Each compound was assayed against Metabotropic glutamate receptor 8 (Rattus norvegicus) (UniProt P70579) (assay: mGlu8-mediated intracellular calcium response modulators – cell-based, HEK293 rmGlu8, Gqi9 chimera, Fluo-4 calcium, counter-screen for GIRK activator project, confirmation (AID 623869)). Settings: HEK293 rmGlu8/Gqi9 calcium flux, Fluo-4 fluorescence; glutamate at EC20 added after compound.
Procedure, shortened: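 System – HEK-293 cells stably expressing rat mGlu8, plus transient chimeric Gqi9 · Medium – HEPES-buffered HBSS, pH 7.4 · Also added – EC20 glutamate · Compound – one dose, 20 µM addition solution, 0.2% DMSO · Times – compound 4 min before glutamate, then 2 min recording · Measured by – Fluo-4 calcium fluorescence sampled at 1 Hz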

Metabotropic glutamate receptor 8 (Rattus norvegicus), sequence (P70579 whole entry, looked up): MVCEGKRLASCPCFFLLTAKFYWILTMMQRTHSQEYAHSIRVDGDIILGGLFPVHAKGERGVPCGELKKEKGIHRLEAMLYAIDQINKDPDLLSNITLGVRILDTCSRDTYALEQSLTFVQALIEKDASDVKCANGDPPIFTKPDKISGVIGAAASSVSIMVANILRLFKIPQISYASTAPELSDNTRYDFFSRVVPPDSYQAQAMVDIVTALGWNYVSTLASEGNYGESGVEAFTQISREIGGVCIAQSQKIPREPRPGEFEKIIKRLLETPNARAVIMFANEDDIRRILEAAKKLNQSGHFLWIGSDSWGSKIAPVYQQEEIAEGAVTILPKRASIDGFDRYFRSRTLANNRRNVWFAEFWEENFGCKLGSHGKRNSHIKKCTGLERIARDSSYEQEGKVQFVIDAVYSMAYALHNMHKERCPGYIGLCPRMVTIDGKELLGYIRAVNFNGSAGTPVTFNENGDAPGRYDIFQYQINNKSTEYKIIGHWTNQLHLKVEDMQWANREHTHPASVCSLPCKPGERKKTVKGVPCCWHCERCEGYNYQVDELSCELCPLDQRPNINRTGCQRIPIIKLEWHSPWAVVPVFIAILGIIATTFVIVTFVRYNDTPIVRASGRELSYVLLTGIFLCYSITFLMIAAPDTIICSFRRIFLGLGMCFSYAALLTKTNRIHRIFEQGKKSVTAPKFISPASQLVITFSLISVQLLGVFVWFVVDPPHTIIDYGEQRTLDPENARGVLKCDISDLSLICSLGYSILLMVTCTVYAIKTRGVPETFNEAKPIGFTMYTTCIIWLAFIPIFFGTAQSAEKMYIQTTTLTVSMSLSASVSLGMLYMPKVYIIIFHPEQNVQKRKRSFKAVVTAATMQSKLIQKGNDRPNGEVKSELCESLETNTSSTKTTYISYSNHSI

Row | Structure (SMILES) | outcome
1 | Cc1ccc(-n2ncc3c(SCc4ccccc4)ncnc32)cc1 | inactive; 0
2 | CC(=O)c1c(N2CCCC2)[nH]c(-c2ccccc2)nc1=S | active; 2
3 | CCOC(=O)Cc1csc(NC(=S)NC(=O)c2ccccc2C)n1 | inactive; 0
4 | COc1cc(/C=C2/SC(=S)NC2=O)ccc1OS(=O)(=O)c1ccc(C)cc1 | inactive; 0
5 | Cc1ccccc1C(=O)NNC(=S)NC(=O)COc1ccccc1 | active; 1
6 | O=C(NC(=S)NCCc1ccccc1)c1ccccc1 | inactive; 0
7 | Cc1ccccc1NC(=S)NC(=O)c1cncc(Br)c1 | inactive; 0
8 | O=C1Nc2ccccc2C12OCC1(CO2)COC2(OC1)C(=O)Nc1ccccc12 (stereo not given) | active; 2
9 | O=S(=O)(Nc1ccccc1N1CCCCC1)c1ccc(Cl)s1 | inactive; 0
10 | O=C(NN=c1c(=O)c2ccccc2c1=O)c1ccccc1 | inactive; 0
11 | COc1ccccc1C(=O)NNC(=S)NC(=O)c1ccco1 | inactive; 4
12 | O=C(NC(NC(=S)Nc1ccc(Cl)cc1Cl)C(Cl)(Cl)Cl)c1cccc([N+](=O)[O-])c1 (stereo not given) | inactive; 4
13 | COC(=O)c1ccc(C(=O)NC(=S)Nc2nc3c(s2)CCCC3)cc1 | inactive; 0
14 | CCC(=O)N1CCN(c2ccccc2NC(=O)COc2cccc(C)c2)CC1 | inactive; 0
15 | CSc1ccccc1NC(=O)Nc1ccc(Cl)cc1 | inactive; 0
16 | Cc1cc(NC(=O)Nc2ccccc2)n(-c2ccccc2)n1 | inactive; 0
17 | CCCn1c(=O)c2ccccc2n2c(SCc3nc4ccccc4s3)nnc12 | inactive; 0
18 | COC(=O)c1sc(NC(=S)NC(=O)c2ccccc2)nc1C | inactive; 0
19 | C/C(=N/NC(=O)c1cc(Cl)ccc1O)C12CC3CC(CC(C3)C1)C2 | active; 1
20 | O=C(Nc1nc(-c2ccccc2)c(-c2ccccc2)o1)c1ccc(F)cc1 | inactive; 0
21 | COCCNC(=O)CCCCCn1c(=S)[nH]c2ccccc2c1=O | inactive; 0
22 | CC1Cc2ccccc2N1C(=S)NC(=O)c1ccc(Cl)cc1Cl (stereo not given) | inactive; 0
23 | O=C(NC(=S)Nc1ccccc1)c1cc(-c2ccccc2)nc2ccccc12 | inactive; 0
24 | Cc1ccc(NC(=S)c2nc3ccccc3[nH]2)cc1 | inactive; 0

Row | Structure (SMILES) | outcome
25 | Cc1ccc(C)c(NC(=S)NNC(=O)c2csc3c2CCC(C)C3)c1 (stereo not given) | inactive; 0
26 | CCc1cccc(NC(=O)CSC2=NS(=O)(=O)c3ccccc32)c1 | inactive; 0
27 | C=CCNC(=S)Nc1nc2c(cc1C(=O)OCC)CCCC2 | active; 2
28 | CCSc1ccccc1C(=O)Nc1cccnc1 | inactive; 0
29 | CN(C)S(=O)(=O)c1cccc(NC(=S)Nc2ccc(Cl)cc2Cl)c1 | inactive; 4
30 | CCOC(=O)c1sc2ncnc(NCc3ccco3)c2c1C | active; 2
31 | CCc1nc(N2CCOCC2)c(C#N)c2c1CCCC2 | active; 2
32 | O=C(Nc1ccccc1)c1ccccc1NS(=O)(=O)c1ccc(Cl)s1 | active; 1
33 | Cc1cccc(NC(=S)NNC(=O)c2sccc2C)c1 | inactive; 0
34 | COc1cc(/C=C(\C#N)C(=O)Nc2cccnc2)ccc1OC(C)C | active; 2
35 | C=CCn1c(O)c(N=NC(=O)OC(C)(C)C)c2ccccc21 | inactive; 0
36 | CC(C)CNC(=S)NC(=O)c1ccc(Cl)cc1Cl | inactive; 0
37 | C/C(=N\NC(=O)c1ccccc1O)c1ccc(Br)s1 | inactive; 0
38 | Fc1ccc2nc(-c3ccccc3)nc(SCc3nnc(-c4ccccc4)o3)c2c1 | inactive; 0
39 | CCCN1C(=O)/C(=C/c2ccc(C)s2)NC1=S | inactive; 0
40 | O=C(NC(=S)N1CCCc2ccccc21)c1ccc(Cl)cc1 | inactive; 0
41 | O=C(CCc1ccccc1)NNC(=S)NC(=O)c1ccc(Cl)cc1 | active; 1
42 | O=C(NC(=S)N1CCCc2ccccc21)c1ccc([N+](=O)[O-])cc1 | inactive; 0
43 | Cc1ccc(OCC(=O)NNC(=O)C(=O)NC(C)(C)C)cc1 | inactive; 0
44 | O=C(Nc1nnc(-c2ccccc2Cl)o1)c1ccc(S(=O)(=O)N2CCCCCC2)cc1 | inactive; 3
45 | COC(=O)c1onc(C(=O)c2ccccc2)c1C(=O)OC | inactive; 0
46 | FC(F)(F)c1cccc(N2CCN(C(=S)NC3CCCCC3)CC2)c1 | inactive; 0
47 | C=CCN(CC=C)C(=S)NC(=O)c1ccc(C)c(Br)c1 | inactive; 0
48 | CCOC(=O)Cc1csc(NC(=S)NC(=O)c2ccccc2Br)n1 | inactive; 0

Row | Structure (SMILES) | outcome
49 | CCCN(CCC)C(=S)NC(=O)c1ccc(-c2ccccc2)cc1 | inactive; 0
50 | O=c1c2cc(Cl)ccc2[nH]c(=S)n1Cc1ccco1 | inactive; 0
51 | CCCCNC(=S)NC(=O)c1ccc(Cl)cc1Cl | inactive; 0
52 | Cc1ccc(C(=O)NC(=S)Nc2ccccc2C(F)(F)F)cc1 | inactive; 0
53 | O=C(COc1ccccc1)NC(=S)N1CCc2ccccc21 | inactive; 0
54 | COc1ccc(C2=Nn3c(nnc3C3CCCCC3)SC2)cc1OC | active; 2
55 | Cc1cccc(C)c1NC(=S)NC(=O)CCc1ccccc1 | inactive; 0
56 | CN(C(=O)CSC1=Nc2ccccc2C2=NC(c3ccccc3)C(=O)N12)C1CCCCC1 (stereo not given) | inactive; 0
57 | CCCn1c(=O)c2ccccc2n2c(SCCOc3ccccc3F)nnc12 | active; 2
58 | COC(=O)CSC1=NS(=O)(=O)c2ccccc21 | active; -1
59 | CCCCN(CCCC)C(=S)NC(=O)c1ccccc1Cl | inactive; 0
60 | COc1ccc(N2CCCn3c2nc2c3c(=O)n(Cc3ccccc3F)c(=O)n2C)c(OC)c1 | inactive; 0
61 | N#C/C(=C/C=C/c1ccccc1)C(=O)Nc1ccccc1 | inactive; 0
62 | Cc1ccc(C(=O)NNC(=S)NC(=O)c2ccc(Cl)cc2Cl)cc1 | inactive; 4
63 | c1cc2c(cc1C1=Nn3c(nnc3C3CCCCC3)SC1)OCO2 | inactive; 0
64 | O=C1NC(=S)SC1=C1CCCCCC1 | inactive; 0
65 | O=C(NN=C(Cc1ccccc1)Cc1ccccc1)c1ccc(F)cc1 | inactive; 0
66 | Cc1sc2nc(C(C)C)nc(SCC(=O)NCc3ccco3)c2c1C | inactive; 0
67 | COc1cc(/C=C2\S/C(=N/S(=O)(=O)c3ccc(C)cc3)NC2=O)c([N+](=O)[O-])cc1OC | active; 2
68 | CCn1c(=O)c(C(=O)NCCCO)c(O)c2ccccc21 | active; 2
69 | Cc1ccc(N2C(=S)N=C(Nc3ccccc3C)C23CCOC(C)(C)C3)cc1 (stereo not given) | inactive; 0
70 | CCCCNC(=S)NC(=O)c1ccc([N+](=O)[O-])cc1 | inactive; 0
